Laboratory results: ChEMBL document CHEMBL1126111, “Potential antitumor agents. 21. Structure determination and antitumor activity of imidazo[2,1-b]thiazole guanylhydrazones” (1992)

Legend:
Format in all cases: functional
Conditions in all cases: route intraperitoneal
[1] = tested on: Mus musculus; assay: Antitumor activity in mice bearing Ehrlich ascites tumor cells at 100 mg/kg ip
Summary of the method: (§1)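 Female Swiss mice (average weight 21 ± 1 g), groups of eight, implanted with 10^6 Ehrlich ascites tumor cells from donor mice; single ip dose in DMSO given 24 h later, starting at 100 mg/kg, repeated at lower doses in new groups if active. Deaths followed for 60 days; % T/C = mean survival time treated vs vehicle controls (10 mice).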

[2] = tested on: Mus musculus; assay: Antitumor activity in mice bearing Ehrlich ascites tumor cells at 50 mg/kg ip; summary of the method: as §1
[3] = tested on: Mus musculus; assay: Antitumor activity in mice bearing Ehrlich ascites tumor cells at 25 mg/kg ip; summary of the method: as §1
[4] = tested on: Mus musculus; assay: Antitumor activity in mice bearing Ehrlich ascites tumor cells at 12.5 mg/kg ip; summary of the method: as §1

Compound Cc1nc2sccn2c1/C=N/N=C(N)N.Cl has a T/C [1] of 100%.
With Cl.N=C(N)N/N=C/c1c(-c2ccccc2)nc2n1CCS2 the T/C [2] was 100%.
In the case of Cc1nc2n(c1/C=N/N=C(N)N)CCS2.Cl, the T/C [2] is reported as 100%.
Work on Cc1ccc(-c2nc3sccn3c2/C=N/N=C(N)N)cc1.Cl yielded a T/C [3] of 110%.
With Cl.N=C(N)N/N=C/c1c(Cl)nc2n1CCS2 the T/C [1] was 180%.
Cl.N=C(N)N/N=C/c1c(-c2ccc(Cl)cc2)nc2sccn12 showed a T/C [4] of 190%.
Cl.N=C(N)N/N=C/c1c(-c2ccccc2)nc2sccn12 showed a T/C [2] of 120%.
Work on Cl.N=C(N)N/N=C/c1c(Cl)nc2sccn12 yielded a T/C [2] of 200%.
Cc1ccc(-c2nc3n(c2/C=N/N=C(N)N)CCS3)cc1.Cl showed a T/C [2] of 100%.
O=c1[nH]cc(F)c(=O)[nH]1 [FLUOROURACIL] was tested, and the T/C [1] was 180%.
